# Measured values: ChEMBL document CHEMBL3297654, “Synthesis, antimicrobial and cytotoxic activities, and structure-activity relationships of gypsogenin derivatives against human cancer cells” (Eur J Med Chem, 2014)
# Calls of active or inactive are those of the source. The rule behind the calls is not given here.
# Experiments:
# Bacillus cereus [1] = test: Antimicrobial activity against Bacillus cereus ATCC 11778 for 24 hrs by microdillution method; type: functional
# Summary of the method: (§1)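 Broth microdilution. Compound is dissolved in DMSO (2 mg/mL) and diluted in Mueller Hinton broth as two-fold serial dilutions from 256 to 0.125 µg/mL. Bacteria are pre-grown in nutrient broth at 30 °C, and the final inoculum is about 10^6 cfu/mL. Tests are incubated 37 °C for 24 h. MIC is the lowest concentration giving complete inhibition. Streptomycin is the positive control.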
# Staphylococcus aureus = test: Antimicrobial activity against Staphylococcus aureus ATCC 25923 assessed as zone of inhibition at 30 uL for 24 hrs at 37 degC by disk diffusion test; type: functional, organism-based
# Summary of the method: (§2)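 Compound (30 µL of a fresh 1000 µg/mL DMSO stock) goes into a 6 mm well cut in Mueller Hinton agar inoculated with 0.1 mL broth culture adjusted to 0.5 McFarland (about 1×10^8 cells/mL). Plates are incubated 24 h at 37 °C, then zone of inhibition diameter is measured in mm.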
# HeLa [2] = test: Induction of apoptosis in human HeLa cells at 20 uM after 48 hrs by Hoechst 33258/propidium iodide staining based phase contrast microscopic analysis; type: functional
# Summary of the method: (§3)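 Cells in 48-well plates treated with 0.5, 10, 20 or 40 µM for 24 and 48 h. Values are read at 48 h, 20 µM for test agents and 0.5 µM for controls. Staining is Hoechst 33258/propidium iodide double staining with fluorescence microscopy. Blue nuclei are viable or early-to-mid apoptotic, and pink nuclei are late apoptotic or necrotic. Apoptosis and necrosis are scored from chromatin condensation as % of cells. Cells are grown at 37 °C in 5% CO2 in RPMI, DMEM or McCoy's 5A with 10–15% heat-inactivated FCS.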
# Candida tropicalis = test: Antimicrobial activity against Candida tropicalis assessed as zone of inhibition at 30 uL for 24 hrs at 30 degC by disk diffusion test; type: functional, organism-based
# Summary of the method: (§4)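 Agar well diffusion on Mueller Hinton agar seeded with 0.1 mL broth culture (18–24 h), adjusted to 0.5 McFarland (about 1×10^8 bacteria or 1×10^6 yeast cells/mL). A 6 mm well is filled with 30 µL of compound from a fresh 1000 µg/mL DMSO stock. Plates are held at 30 °C for 24 h and inhibition zone diameter is read in mm.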
# HT-29 [3] = test: Induction of apoptosis in human HT-29 cells at 20 uM after 48 hrs by Hoechst 33258/propidium iodide staining based phase contrast microscopic analysis; type: functional; summary of the method: as §3
# Enterococcus faecalis = test: Antimicrobial activity against Enterococcus faecalis ATCC 29212 assessed as zone of inhibition at 30 uL for 24 hrs at 37 degC by disk diffusion test; type: functional, organism-based; summary of the method: as §2
# Bacillus cereus [4] = test: Antimicrobial activity against Bacillus cereus ATCC 11778 assessed as zone of inhibition at 30 uL for 24 hrs at 30 degC by disk diffusion test; type: functional; summary of the method: as §4
# SAOS-2 [5] = test: Induction of apoptosis in human Saos2 cells at 20 uM after 48 hrs by Hoechst 33258/propidium iodide staining based phase contrast microscopic analysis; type: functional; summary of the method: as §3
# HL-60 [6] = test: Induction of apoptosis in human HL60 cells at 20 uM after 48 hrs by Hoechst 33258/propidium iodide staining based phase contrast microscopic analysis; type: functional; summary of the method: as §3
# Saccharomyces cerevisiae = test: Antimicrobial activity against Saccharomyces cerevisiae ATCC 9763 assessed as zone of inhibition at 30 uL for 24 hrs at 30 degC by disk diffusion test; type: functional, organism-based; summary of the method: as §4
# HeLa [7] = test: Antiproliferative activity against human HeLa cells after 24 and 72 hrs by MTT assay; type: functional, cell-based
# Summary of the method: (§5)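 ATCC human cell lines are kept in RPMI, DMEM or McCoy's 5A with 10–15% heat-inactivated FCS at 37 °C and 5% CO2. They are seeded at 1×10^4–1×10^5 cells/mL in 48-well plates and exposed to 0.5, 10, 20 or 40 µM. Viability is read by MTT (590 nm) at 24 and 72 h. Growth is expressed relative to untreated cells and IC50 is fitted, in triplicate.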
# Candida albicans = test: Antimicrobial activity against Candida albicans ATCC 10231 assessed as zone of inhibition at 30 uL for 24 hrs at 30 degC by disk diffusion test; type: functional, organism-based; summary of the method: as §4
# HL-60 [8] = test: Antiproliferative activity against human HL60 cells after 24 and 72 hrs by MTT assay; type: functional, cell-based; summary of the method: as §5
# MCF7 [9] = test: Antiproliferative activity against human MCF7 cells after 24 and 72 hrs by MTT assay; type: functional, cell-based; summary of the method: as §5
# Klebsiella pneumoniae = test: Antimicrobial activity against Klebsiella pneumoniae ATCC 13882 assessed as zone of inhibition at 30 uL for 24 hrs at 37 degC by disk diffusion test; type: functional, organism-based; summary of the method: as §2
# Cyberlindnera jadinii = test: Antimicrobial activity against Candida utilis ATCC 9950 assessed as zone of inhibition at 30 uL for 24 hrs at 30 degC by disk diffusion test; type: functional, organism-based; summary of the method: as §4
# Caco-2 [10] = test: Antiproliferative activity against human Caco2 cells after 24 and 72 hrs by MTT assay; type: functional, cell-based; summary of the method: as §5
# Micrococcus luteus = test: Antimicrobial activity against Micrococcus luteus ATCC 9341 assessed as zone of inhibition at 30 uL for 24 hrs at 30 degC by disk diffusion test; type: functional, organism-based; summary of the method: as §4
# Escherichia coli = test: Antimicrobial activity against Escherichia coli ATCC 25922 assessed as zone of inhibition at 30 uL for 24 hrs at 37 degC by disk diffusion test; type: functional, organism-based; summary of the method: as §2
# HL-60 [11] = test: Induction of necrosis in human HL60 cells at 20 uM after 48 hrs by Hoechst 33258/propidium iodide staining based phase contrast microscopic analysis; type: functional; summary of the method: as §3
# Proteus vulgaris = test: Antimicrobial activity against Proteus vulgaris ATCC 33420 assessed as zone of inhibition at 30 uL for 24 hrs at 37 degC by disk diffusion test; type: functional, organism-based; summary of the method: as §2
# [12] = Antiproliferative activity against human Saos2 cells after 24 and 72 hrs by MTT assay; type: functional, cell-based; settings: SAOS-2; summary of the method: as §5
# [13] = test system: Staphylococcus epidermidis; test: Antimicrobial activity against Staphylococcus epidermidis ATCC 12228 assessed as zone of inhibition at 30 uL for 24 hrs at 37 degC by disk diffusion test; type: functional, organism-based; summary of the method: as §2
# Bacillus thuringiensis [14] = test: Antimicrobial activity against Bacillus thuringiensis assessed as zone of inhibition at 30 uL for 24 hrs at 30 degC by disk diffusion test; type: functional; summary of the method: as §4
# Caco-2 [15] = test: Induction of apoptosis in human Caco2 cells at 20 uM after 48 hrs by Hoechst 33258/propidium iodide staining based phase contrast microscopic analysis; type: functional; summary of the method: as §3
# HT-29 [16] = test: Induction of necrosis in human HT-29 cells at 20 uM after 48 hrs by Hoechst 33258/propidium iodide staining based phase contrast microscopic analysis; type: functional; summary of the method: as §3
# Bacillus thuringiensis [17] = test: Antimicrobial activity against Bacillus thuringiensis for 24 hrs by microdillution method; type: functional; summary of the method: as §1
# Salmonella typhimurium = test: Antimicrobial activity against Salmonella typhimurium ATCC 14028 assessed as zone of inhibition at 30 uL for 24 hrs at 37 degC by disk diffusion test; type: functional, organism-based; settings: Salmonella enterica subsp. enterica serovar Typhimurium; summary of the method: as §2
# HeLa [18] = test: Induction of necrosis in human HeLa cells at 20 uM after 48 hrs by Hoechst 33258/propidium iodide staining based phase contrast microscopic analysis; type: functional; summary of the method: as §3
# Pseudomonas aeruginosa = test: Antimicrobial activity against Pseudomonas aeruginosa ATCC 35032 assessed as zone of inhibition at 30 uL for 24 hrs at 37 degC by disk diffusion test; type: functional, organism-based; summary of the method: as §2
# MCF7 [19] = test: Induction of apoptosis in human MCF7 cells at 20 uM after 48 hrs by Hoechst 33258/propidium iodide staining based phase contrast microscopic analysis; type: functional; summary of the method: as §3
# MCF7 [20] = test: Induction of necrosis in human MCF7 cells at 20 uM after 48 hrs by Hoechst 33258/propidium iodide staining based phase contrast microscopic analysis; type: functional; summary of the method: as §3
# Nakaseomyces glabratus = test: Antimicrobial activity against Candida glabrata assessed as zone of inhibition at 30 uL for 24 hrs at 30 degC by disk diffusion test; type: functional, organism-based; summary of the method: as §4
# Bacillus subtilis [21] = test: Antimicrobial activity against Bacillus subtilis ATCC 6633 assessed as zone of inhibition at 30 uL for 24 hrs at 30 degC by disk diffusion test; type: functional; summary of the method: as §4
# Caco-2 [22] = test: Induction of necrosis in human Caco2 cells at 20 uM after 48 hrs by Hoechst 33258/propidium iodide staining based phase contrast microscopic analysis; type: functional; summary of the method: as §3
# Bacillus subtilis [23] = test: Antimicrobial activity against Bacillus subtilis ATCC 6633 for 24 hrs by microdillution method; type: functional; summary of the method: as §1
# SAOS-2 [24] = test: Induction of necrosis in human Saos2 cells at 20 uM after 48 hrs by Hoechst 33258/propidium iodide staining based […] microscopic analysis; type: functional; summary of the method: as §3
# HT-29 [25] = test: Antiproliferative activity against human HT-29 cells after 24 and 72 hrs by MTT assay; type: functional, cell-based; summary of the method: as §5
MIC (Bacillus cereus [1]),IC50 (HeLa [7]),IC50 (HL-60 [8]),IC50 (MCF7 [9]),IC50 (Caco-2 [10]),Structure (SMILES),diameter of the inhibition zone (DIZ) (Staphylococcus aureus),Activity (HeLa [2]),diameter of the inhibition zone (DIZ) (Candida tropicalis),Activity (HT-29 [3]),diameter of the inhibition zone (DIZ) (Enterococcus faecalis),diameter of the inhibition zone (DIZ) (Bacillus cereus [4]),Activity (SAOS-2 [5]),Activity (HL-60 [6]),diameter of the inhibition zone (DIZ) (Saccharomyces cerevisiae),diameter of the inhibition zone (DIZ) (Candida albicans),diameter of the inhibition zone (DIZ) (Klebsiella pneumoniae),diameter of the inhibition zone (DIZ) (Cyberlindnera jadinii),diameter of the inhibition zone (DIZ) (Micrococcus luteus),diameter of the inhibition zone (DIZ) (Escherichia coli),Activity (HL-60 [11]),further results
inactive,28.9 µM,10.6 µM,6.67 µM,16.1 µM,CC1(C)CC[C@]2(C(=O)OCc3ccccc3)CC[C@]3(C)C(=CC[C@@H]4[C@@]5(C)CC[C@H](O)[C@@](C)(/C=N/O)[C@@H]5CC[C@]43C)[C@@H]2C1,inactive,11%,inactive,12%,inactive,inactive,9%,8%,inactive,inactive,inactive,inactive,inactive,inactive,41%,diameter of the inhibition zone (DIZ) (Proteus vulgaris): inactive; IC50 [12]: 10.3 µM; diameter of the inhibition zone (DIZ) [13]: inactive; diameter of the inhibition zone (DIZ) (Bacillus thuringiensis [14]): inactive; Activity (Caco-2 [15]): 11%; Activity (HT-29 [16]): 29%; MIC (Bacillus thuringiensis [17]): inactive; diameter of the inhibition zone (DIZ) (Salmonella typhimurium): inactive; Activity (HeLa [18]): 32%; diameter of the inhibition zone (DIZ) (Pseudomonas aeruginosa): inactive; Activity (MCF7 [19]): 12%; Activity (MCF7 [20]): 54%; diameter of the inhibition zone (DIZ) (Nakaseomyces glabratus): inactive; diameter of the inhibition zone (DIZ) (Bacillus subtilis [21]): inactive; Activity (Caco-2 [22]): 32%; MIC (Bacillus subtilis [23]): inactive; Activity (SAOS-2 [24]): 23%; IC50 (HT-29 [25]): 8.01 µM
inactive,287 µM,6.74 µM,65.2 µM,51.1 µM,CC(=O)O[C@H]1CC[C@]2(C)[C@H]3CC=C4[C@@H]5CC(C)(C)CC[C@]5(C(=O)OCc5ccccc5)CC[C@@]4(C)[C@]3(C)CC[C@H]2[C@]1(C)C=O,inactive,2%,inactive,0.7%,inactive,inactive,0%,3%,inactive,inactive,inactive,inactive,inactive,inactive,51%,diameter of the inhibition zone (DIZ) (Proteus vulgaris): inactive; IC50 [12]: 10.7 µM; diameter of the inhibition zone (DIZ) [13]: inactive; diameter of the inhibition zone (DIZ) (Bacillus thuringiensis [14]): inactive; Activity (Caco-2 [15]): 1%; Activity (HT-29 [16]): 29%; MIC (Bacillus thuringiensis [17]): inactive; diameter of the inhibition zone (DIZ) (Salmonella typhimurium): inactive; Activity (HeLa [18]): 68%; diameter of the inhibition zone (DIZ) (Pseudomonas aeruginosa): inactive; Activity (MCF7 [19]): 5%; Activity (MCF7 [20]): 36%; diameter of the inhibition zone (DIZ) (Nakaseomyces glabratus): inactive; diameter of the inhibition zone (DIZ) (Bacillus subtilis [21]): inactive; Activity (Caco-2 [22]): 37%; MIC (Bacillus subtilis [23]): inactive; Activity (SAOS-2 [24]): 45%; IC50 (HT-29 [25]): 10.3 µM
